Data set [1] concerns Calu-6. The experiment in a line: Inhibition of His6-tagged Frataxin (unknown origin)/HA-tagged Ubiquitin interaction expressed in human Calu6 cells assessed as accumulation of frataxin at 10 uM after 18 hrs by immunoprecipitation assay. Type of data set: cell-based. The essentials:
(§1)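 Calu-6 cells cotransfected with His-frataxin and HA-Ub, then treated with 10 µM MG132 for 18 h starting 24 h after transfection. Frataxin immunoprecipitated from 1.5 mg extract using anti-frataxin on protein A/G beads (4 °C, 12 h). Precipitates run on 12% SDS-PAGE and blotted with anti-Ub. Three independent experiments.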

Data set [2] relates to Calu-6. The experiment in a line: Inhibition of His-tagged Frataxin (unknown origin)/HA-tagged Ubiquitin interaction expressed in human Calu6 cells assessed as accumulation of monoUB-tagged frataxin (1-210) precursor at 10 uM after 18 hrs by immunoprecipitation assay. It is filed as cell-based. The essentials:
as §1

Data set [3] has as its system Calu-6. The experiment in a line: Inhibition of His-tagged Frataxin (unknown origin)/Ubiquitin interaction expressed in human Calu6 cells assessed as increase in frataxin (1-210) precursor level at 10 uM after 18 hrs by Western blotting analysis. It is filed as cell-based. The method in brief:
(§2)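 Calu-6 cells (DMEM with glutamax, 10% FBS) transiently transfected with His-frataxin. From 24 h post-transfection, treated with 10 µM proteasome inhibitor for 18 h or 50 µM compound for 3 days. Extracts (50 µg) resolved on 15% SDS gels and immunoblotted with anti-frataxin using ECL detection. Band levels quantified by PhosphorImager and normalized to tubulin. Three independent experiments.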
On the technique in general: A western blot detects proteins with antibodies after separation by electrophoresis.

Data set [4] concerns Calu-6. The experiment in a line: Inhibition of recombinant His-tagged Frataxin (unknown origin)/GST-tagged mono ubiquitin interaction expressed in human Calu6 cells assessed as presence of frataxin signal at 10 uM after 18 hrs by GST pull down-based Western blotting analysis. It is filed as cell-based. The essentials: (§3)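 Calu-6 cells transfected with His-frataxin or His-K147R. From 24 h post-transfection, cells received 10 µM MG132 for 18 h, or compound for 3 days with MG132 added for the last 18 h. Lysate (500 µg) pulled down with 5 µg GST-monoUb or GST on GSH-sepharose, 4 h at 4 °C, pH 7.5 buffer. Eluates blotted with anti-His and quantified by densitometry as % of control. IC50 obtained by four-parameter logistic fit; at least three independent experiments.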

The test system of data set [5] is T1, Frataxin, mitochondrial (Homo sapiens), Q16595 [K147R].
T1 sequence (whole entry): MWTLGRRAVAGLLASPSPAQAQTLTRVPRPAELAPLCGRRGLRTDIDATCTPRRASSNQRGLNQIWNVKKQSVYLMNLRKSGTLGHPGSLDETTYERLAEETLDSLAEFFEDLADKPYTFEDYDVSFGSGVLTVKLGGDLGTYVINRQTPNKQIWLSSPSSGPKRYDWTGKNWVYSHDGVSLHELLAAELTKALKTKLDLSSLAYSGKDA
The experiment in a line: Inhibition of recombinant GST-tagged mono ubiquitin/His-tagged Frataxin K147R mutant (unknown origin) interaction expressed in human Calu6 cells assessed as presence of frataxin signal at 10 uM after 18 hrs by GST pull down-based Western blotting analysis. It is filed as cell-based. Particulars: Calu-6. The method in brief: as §3

A short description of data set [6]: (§4) Inhibition of human His-tagged Frataxin/GST-tagged mono ubiquitin interaction expressed in human Calu6 cells after 3 days by GST pull down-based Western blot analysis. Type of data set: cell-based. Particulars: calu-6. The method in brief: as §3
Data set [7] concerns Calu-6. The data set is described as §4. It is filed as cell-based. The method in brief:
as §3

The target of data set [8] is T2, Frataxin, mitochondrial (Homo sapiens) (UniProt Q16595).
T2 sequence (whole entry): T1 sequence (whole entry) with R147K
The experiment in a line: Binding affinity to recombinant His-tagged frataxin (unknown origin) at 1 uM at 37 degC by UF-LC/MS analysis relative to control. The essentials: (§5)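 His-frataxin recombinant protein (E. coli-expressed, Ni-NTA purified), 1 µM, incubated with ligand at 1 µM in 100 mM Tris-HCl pH 7.5, 50 mM KCl, 5 mM MgCl2, DMSO ≤2%, for 60 min at 25 or 37 °C. Unbound ligand removed by ultrafiltration and washing. Bound ligand dissociated in methanol and quantified by LC/MS (ESI positive). Ratio of peak area with active vs heat-denatured (90 °C, 1 h) protein. Duplicate assays, each analyzed twice.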

Data set [9] deals with T2, Frataxin, mitochondrial (Homo sapiens). The experiment in a line: Binding affinity to recombinant His-tagged frataxin (unknown origin) at 1 uM at 25 degC by UF-LC/MS analysis relative to control. The essentials:
as §5

Data set [10] concerns Calu-6. The experiment in a line: Inhibition of human His-tagged Frataxin/Ubiquitin interaction expressed in human Calu6 cells assessed as increase in mature frataxin (81-210) level at 50 uM after 3 days by Western blotting analysis. It is filed as cell-based. The essentials:
as §2

The subject of data set [11] is Calu-6. The experiment in a line: Cytotoxicity against human Calu6 cells assessed as cell viability up to 100 uM. Type of data set: cell-based.

Changes are numbered by the printed parent chain. pIC50: −log10 of the molar value. Active and inactive are the calls of the source. The rule behind the calls is not given here. Peptide text beside a SMILES is read from it. * marks the point of attachment. Cbz = O=C(OCc1ccccc1)*

For orientation: pIC50 means −log10 of the IC50, conventionally taken in molar units.

`CC(C)C[C@@H](C=O)NC(=O)[C@H](CC(C)C)NC(=O)[C@H](CC(C)C)NC(=O)OCc1ccccc1` (Cbz-Leu-Leu-Leu-aldehyde): the inhibition entry in [1], in [2], in data set [3] and in data set [4] was “Active” in each case. In addition, in data set [5], the inhibition entry was “inactive”.

On to `Oc1cc2c(cc1C(c1ccc(Cl)cc1)N1CCOCC1)OCO2` (stereo not drawn), for which, in [6], the pIC50 is 4.17. The inhibition entry in data set [7] was “Dose-dependent effect”.

With `COc1cccc(C(c2cc3c(cc2O)OCO3)N2CCOCC2)c1OC` (single isomer, unassigned; (+)) [listing 1 of 2 here], the results for the fold change (FC) in [8] and in data set [9] were 3.32 and 3.7, respectively. In data set [7], the inhibition result was “Dose-dependent effect”. Further, in data set [10], the inhibition entry is “Active”.

In [6], `COc1ccc(C(c2cc3c(cc2O)OCO3)N2CCOCC2)cc1` (stereo not drawn) gave a pIC50 of 4.19. Further, the inhibition result in data set [7] is “Dose-dependent effect”.

Consider `COc1cccc(C(c2cc3c(cc2O)OCO3)N2CCOCC2)c1OC` (single isomer, unassigned; (-)), for which the inhibition result in data set [10] was “inactive”.

As to `CC(C)C[C@H](NC(=O)[C@H](Cc1ccccc1)NC(=O)c1cnccn1)B(O)O`, the inhibition entry in data set [3] is “Active”.

With `COc1cccc(C(c2cc3c(cc2O)OCO3)N2CCOCC2)c1OC` (single isomer, unassigned; (+)) [listing 2 of 2 here], in data set [11], the Activity entry was “Non-toxic”. The molecule further gave a negative-log IC50 (pIC50) in [6] of 4.35.

For the molecule `COc1ccc(C(c2cc3c(cc2O)OCO3)N2CCOCC2)c(OC)c1` (stereo not drawn), in data set [6], the pIC50 is 4.36. For the same molecule, the inhibition result in [7] was “Dose-dependent effect”.

Regarding `COc1cccc(C(c2cc3c(cc2O)OCO3)N2CCOCC2)c1O` (stereo not drawn), in data set [6], the pIC50 is 4.54. Moreover, the inhibition result in data set [7] was “Dose-dependent effect”.

As to `COc1cc(OC)c(C(c2cc3c(cc2O)OCO3)N2CCOCC2)c(OC)c1` (stereo not drawn), the pIC50 in [6] is 4.28. In addition, the inhibition entry in data set [7] was “Dose-dependent effect”.

`COc1ccc(C(c2cc3c(cc2O)OCO3)N2CCOCC2)cc1OC` (stereo not drawn) gave a negative-log IC50 (pIC50) in data set [6] of 4.70. Also, the inhibition result in [7] was “Dose-dependent effect”.

As for `COc1cccc(C(c2cc3c(cc2O)OCO3)N2CCOCC2)c1OC` (racemic), the inhibition entry in data set [10] is “Active”.

For the molecule `COc1ccc(C(c2cc3c(cc2O)OCO3)N2CCCC2)cc1` (stereo not drawn), the negative logarithm of the IC50 (pIC50) in data set [6] was 4.01. The inhibition entry in [7] is “Dose-dependent effect”.

For the molecule `Oc1cc2c(cc1C(c1ccc(F)cc1)N1CCOCC1)OCO2` (stereo not drawn), the negative-log IC50 (pIC50) in data set [6] is 4.17. Moreover, the inhibition entry in [7] is “Dose-dependent effect”.

On to `Oc1cc2c(cc1C(c1ccc3c(c1)OCO3)N1CCOCC1)OCO2` (stereo not drawn), for which, in data set [6], the pIC50 was 4.15. Further, in data set [7], the inhibition entry was “Dose-dependent effect”.

With `Oc1ccccc1C(c1cc2c(cc1O)OCO2)N1CCOCC1` (stereo not drawn), in data set [6], the pIC50 is 4.10. The inhibition entry in data set [7] is “Dose-dependent effect”.

In turn, `CN(C)c1ccc(C(c2cc3c(cc2O)OCO3)N2CCOCC2)cc1` (stereo not drawn) showed a pIC50 in [6] of 4.09. Further, in [7], the inhibition result is “Dose-dependent effect”.

`COc1ccc(C(c2cc3c(cc2O)OCO3)N2CCCCC2)cc1` (stereo not drawn) had a pIC50 in data set [6] of 4.09. Further, the inhibition entry in data set [7] is “Dose-dependent effect”.

Values taken from ChEMBL document CHEMBL2321739, “Discovery of a novel small molecule inhibitor targeting the frataxin/ubiquitin interaction via structure-based virtual screening and bioassays” (J Med Chem, 2013).
